Measurements as given in ChEMBL document CHEMBL2380243, “Design and synthesis of 2-N-substituted indazolone derivatives as non-carboxylic acid glycogen synthase activators” (Bioorg Med Chem Lett, 2013).

Experiments:
[1] = molecular target: T1, Glycogen [starch] synthase, muscle (Homo sapiens) (UniProt P13807); assay: Activation of human recombinant muscle GYS1 expressed in insect sf9 cells using glycogen and UDP-glucose as substrates assessed as concentration required to 200% activation by spectrophotometry
T1 sequence (whole entry): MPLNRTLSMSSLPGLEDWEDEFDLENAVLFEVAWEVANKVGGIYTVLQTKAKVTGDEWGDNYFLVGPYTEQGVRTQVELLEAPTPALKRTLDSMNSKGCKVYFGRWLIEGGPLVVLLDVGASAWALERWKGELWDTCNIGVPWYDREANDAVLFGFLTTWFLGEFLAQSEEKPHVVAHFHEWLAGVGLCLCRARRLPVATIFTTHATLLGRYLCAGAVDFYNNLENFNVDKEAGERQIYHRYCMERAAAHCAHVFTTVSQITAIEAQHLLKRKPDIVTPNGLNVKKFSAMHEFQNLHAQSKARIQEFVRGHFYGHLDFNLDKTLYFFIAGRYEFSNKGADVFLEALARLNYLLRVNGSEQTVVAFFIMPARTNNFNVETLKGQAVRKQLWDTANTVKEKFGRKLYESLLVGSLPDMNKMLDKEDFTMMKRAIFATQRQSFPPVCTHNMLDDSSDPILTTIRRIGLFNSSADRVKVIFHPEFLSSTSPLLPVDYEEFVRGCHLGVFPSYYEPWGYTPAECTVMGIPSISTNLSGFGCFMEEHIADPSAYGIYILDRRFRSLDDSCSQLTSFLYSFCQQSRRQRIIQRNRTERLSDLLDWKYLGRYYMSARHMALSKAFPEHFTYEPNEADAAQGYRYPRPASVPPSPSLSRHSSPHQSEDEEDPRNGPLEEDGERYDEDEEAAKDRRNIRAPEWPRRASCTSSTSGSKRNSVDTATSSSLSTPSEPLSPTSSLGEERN
Procedure, shortened: (§1)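 Recombinant human muscle GYS1 (partially purified from sf9 cells) is read in a pyruvate kinase/lactate dehydrogenase-coupled assay at room temperature. Compounds are diluted in 30 mM glycylglycine pH 7.3, 40 mM KCl, 20 mM MgCl2, 9.2% DMSO, ±20 mM glucose-6-phosphate. The substrate mix holds glycogen, UDP-glucose, PEP and NADH, all as solution concentrations. NADH loss is read at 340 nm every 3 min for 15 min. EC50 is half-maximal activation, SC200 is the concentration doubling activity, and dose-response runs are in triplicate.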

[2] = molecular target: T1, Glycogen [starch] synthase, muscle (Homo sapiens); assay: Activation of human recombinant muscle GYS1 expressed in insect sf9 cells using glycogen and UDP-glucose as substrates at 75 uM by spectrophotometry relative to control
Procedure, shortened: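 Same coupled GYS1 assay (sf9-derived human muscle enzyme, PK/LDH coupling, NADH absorbance at 340 nm read every 3 min over 15 min, room temperature). Activation is expressed as fold increase over control at the highest concentration tested.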

[3] = molecular target: T2, Glycogen [starch] synthase, muscle (Homo sapiens, UniProt P13807); assay: Activation of human recombinant muscle GYS1 expressed in insect sf9 cells using glycogen and UDP-glucose as substrates by spectrophotometry; procedure, shortened: as §1
T2 sequence (P13807 whole entry): T1 sequence (whole entry)

[4] = AUC in C57 mouse at 10 mg/kg, po; format: ADME, organism-based; design: dose 10 mg/kg, route oral; conditions: plasma
Procedure, shortened: (§2)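 C57 mice get a single oral dose of 10 mg/kg as an aqueous suspension in 0.1 M phosphate buffer, pH 7.4, containing 10% PEG 400 by volume. Plasma exposure is measured and reported as Cmax and AUC.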

[5] = Cmax in C57 mouse at 10 mg/kg, po; format: ADME, organism-based; design: dose 10 mg/kg, route oral; conditions: in vivo; procedure, shortened: as §2
Mus musculus = assay: Drug metabolism in po dosed C57 mouse assessed as conversion to ortho-aminobenzoic acid in plasma; format: ADME, organism-based; conditions: in vivo

| Structure (SMILES) | Activity [1] [µM] | fold change (FC) [2] | EC50 [3] [nM] | AUC [4] [ng·h/mL] | Cmax [5] [ng/mL] | Drug metabolism (Mus musculus) |
| --- | --- | --- | --- | --- | --- | --- |
| O=C(O)[C@@H]1CCCN1C(=O)c1ccc(COc2ccc(-c3ccccc3)cc2)o1 |  | 5.8 | 15100 |  |  |  |
| O=c1c2cccc(COc3ccc(-c4cc(F)c(F)cc4F)cc3)c2[nH]n1CCO | 0.22 | 5.5 | 770 | 3590 | 1350 |  |
| COc1cc(F)c(F)cc1-c1ccc(OCc2cccc(C(=O)N(C)CCO)c2)cc1 |  | 7.3 | 4100 |  |  |  |
| Cc1cc(F)c(F)cc1-c1ccc(OCc2cccc3c(=O)n(-c4ccc(F)cc4)[nH]c23)cc1 | 1.86 | 2.5 | 1470 |  |  |  |
| O=c1c2cccc(COc3ccc(-c4cc(F)c(F)cc4F)cc3)c2[nH]n1-c1cccnc1 | 2.75 | 5.8 | 4010 |  |  |  |
| Cn1[nH]c2c(COc3ccc(-c4cc(F)c(F)cc4F)cc3)cccc2c1=O | 0.49 | 6.8 | 1780 | 746 | 254 |  |
| Cc1cc(F)c(F)cc1-c1ccc(OCc2cccc3c(=O)n(CC(=O)O)[nH]c23)cc1 | 0.33 | 3.7 | 420 |  |  |  |
| O=c1c2cccc(COc3ccc(-c4cc(F)c(F)cc4Cl)cc3)c2[nH]n1-c1cccnc1 | 1.14 | 6.1 | 1860 |  |  |  |
| O=c1c2cccc(COc3ccc(-c4cc(F)c(F)cc4F)cc3)c2[nH]n1C[C@H](O)CO | 0.41 | 3 | 580 |  |  |  |
| COc1cc(F)c(F)cc1-c1ccc(OCc2cccc(C(=O)N(C)CC(O)CO)c2)cc1 (stereo unspecified) |  | 6.6 | 10300 |  |  |  |
| O=c1o[nH]c2c(COc3ccc(-c4cc(F)c(F)cc4F)cc3)cccc12 | 0.41 | 4 | 1000 |  |  | Active |
| COc1cc(F)c(F)cc1-c1ccc(OCc2cccc3c(=O)n(-c4ccc(F)cc4)[nH]c23)cc1 | 2.01 | 2.8 | 1370 |  |  |  |
| O=C(O)Cn1[nH]c2c(COc3ccc(-c4cc(F)c(F)cc4F)cc3)cccc2c1=O | 0.69 | 3.6 | 1200 |  |  |  |
| O=c1c2cccc(COc3ccc(-c4cc(F)c(F)cc4F)cc3)c2[nH]n1C[C@@H](O)CO | 0.32 | 3.3 | 680 |  |  |  |
| COCCn1[nH]c2c(COc3ccc(-c4cc(F)c(F)cc4OC)cc3)cccc2c1=O | 0.11 | 4.4 | 370 |  |  |  |
| COCCn1[nH]c2c(COc3ccc(-c4cc(F)c(F)cc4F)cc3)cccc2c1=O | 0.52 | 3 | 790 |  |  |  |

The next compounds have a lower EC50 [3] than those just listed; values first:

| Activity [1] [µM] | fold change (FC) [2] | EC50 [3] [nM] | AUC [4] [ng·h/mL] | Cmax [5] [ng/mL] | Drug metabolism (Mus musculus) | Structure (SMILES) |
| --- | --- | --- | --- | --- | --- | --- |
| 0.11 | 3.3 | 340 |  |  |  | Cc1cc(F)c(F)cc1-c1ccc(OCc2cccc3c(=O)n(C[C@H](O)CO)[nH]c23)cc1 |
| 0.07 | 5.4 | 320 |  |  |  | COc1cc(F)c(F)cc1-c1ccc(OCc2cccc3c(=O)n(C)[nH]c23)cc1 |
| 0.16 | 3.5 | 300 |  |  |  | O=c1c2cccc(COc3ccc(-c4cc(F)c(F)cc4Cl)cc3)c2[nH]n1C[C@H](O)CO |
| 0.06 | 3.1 | 270 |  |  |  | COc1cc(F)c(F)cc1-c1ccc(OCc2cccc3c(=O)n(C[C@@H](O)CO)[nH]c23)cc1 |
| 0.25 | 3.6 | 260 |  |  |  | O=c1c2cccc(COc3ccc(-c4cc(F)c(F)cc4Cl)cc3)c2[nH]n1C[C@@H](O)CO |
| 0.07 | 3.3 | 250 |  |  |  | COc1cc(F)c(F)cc1-c1ccc(OCc2cccc3c(=O)n(C[C@H](O)CO)[nH]c23)cc1 |
| 0.13 | 3 | 240 |  |  |  | Cc1cc(F)c(F)cc1-c1ccc(OCc2cccc3c(=O)n(C)[nH]c23)cc1 |
| 0.1 | 3 | 230 |  |  |  | Cc1cc(F)c(F)cc1-c1ccc(OCc2cccc3c(=O)n(C[C@@H](O)CO)[nH]c23)cc1 |
| 0.06 | 3.2 | 200 |  |  |  | COc1cc(F)c(F)cc1-c1ccc(OCc2cccc3c(=O)n(CC(=O)O)[nH]c23)cc1 |
|  | 5.4 | 140 |  |  |  | COc1cc(F)c(F)cc1-c1ccc(OCc2cccc(C(=O)N3CCC[C@H]3C(=O)O)c2)cc1 |
|  | 6.8 | 100 |  |  |  | COc1cc(F)c(F)cc1-c1ccc(OCc2cccc(C(=O)N(C)CC(=O)O)c2)cc1 |
